{"source": "ChEMBL document CHEMBL1687848", "about": "“In vitro effect of qnrA1, qnrB1, and qnrS1 genes on fluoroquinolone activity against isogenic Escherichia coli isolates with mutations in gyrA and parC” (2011)", "type_in_all_cases": "functional", "key": {"[1]": {"test_system": "Escherichia coli", "assay": "Antibacterial activity against qnrA gene expressing Escherichia coli ATCC 25922 harboring GyrA S83L mutant and pBK-QnrA1 by broth microdilution method"}, "[2]": {"test_system": "Escherichia coli", "assay": "Antibacterial activity against qnrB gene expressing Escherichia coli ATCC 25922 harboring ParC S80R mutant and pBK-QnrB1 by broth microdilution method"}, "[3]": {"test_system": "Escherichia coli", "assay": "Antibacterial activity against Escherichia coli ATCC 25922 expressing qnrA gene and pBK-QnrA1 by broth microdilution method"}, "[4]": {"test_system": "Escherichia coli", "assay": "Antibacterial activity against Escherichia coli ATCC 25922 expressing qnrS gene and pBK-QnrS1 by broth microdilution method"}, "[5]": {"test_system": "Escherichia coli", "assay": "Antibacterial activity against Escherichia coli ATCC 25922 harboring GyrA S83L mutant by broth microdilution method"}, "[6]": {"test_system": "Escherichia coli", "assay": "Antibacterial activity against Escherichia coli ATCC 25922 expressing qnrA gene and pBK-QnrA1 assessed as mutant prevention concentration"}, "[7]": {"test_system": "Escherichia coli", "assay": "Antibacterial activity against Escherichia coli ATCC 25922 harboring GyrA S83L mutant assessed as mutant prevention concentration"}, "[8]": {"test_system": "Escherichia coli", "assay": "Ratio of mutant prevention concentration to MIC for Escherichia coli ATCC 25922 expressing qnrA gene and pBK-QnrA1", "procedure,_shortened": "(§1)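 MIC: broth microdilution per CLSI, in duplicate. The ratio is MPC over MIC. Strains are E. coli ATCC 25922 or its GyrA Ser83Leu gene-replacement mutant, with qnr genes on pBK-CMV introduced by electroporation.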"}, "[9]": {"test_system": "Escherichia coli", "assay": "Ratio of mutant prevention concentration to MIC for Escherichia coli ATCC 25922 expressing qnrS gene and pBK-QnrS1", "procedure,_shortened": "as §1"}, "[10]": {"test_system": "Escherichia coli", "assay": "Antibacterial activity against Escherichia coli ATCC 25922 expressing qnrB gene and pBK-QnrB1 assessed as earliest time required to resistant colonies visible one step below mutant prevention concentration"}, "[11]": {"test_system": "Escherichia coli", "assay": "Antibacterial activity against Escherichia coli ATCC 25922 harboring GyrA S83L mutant assessed as earliest time required to resistant colonies visible one step below mutant prevention concentration"}, "[12]": {"test_system": "Escherichia coli", "assay": "Antibacterial activity against qnrA gene expressing Escherichia coli ATCC 25922 harboring GyrA S83L mutant and pBK-QnrA1 assessed as earliest time required to resistant colonies visible one step below mutant prevention concentration"}}}
{"smiles": "CCn1cc(C(=O)O)c(=O)c2cc(F)c(N3CCNCC3)cc21", "note": "[NORFLOXACIN]", "values": [{"measurement": "MBC", "setting": "[1]", "value": 2, "unit": "µg/mL"}, {"measurement": "MIC", "setting": "[1]", "value": 2, "unit": "µg/mL"}, {"measurement": "MBC", "setting": "[2]", "value": 0.5, "unit": "µg/mL"}, {"measurement": "MIC", "setting": "[2]", "value": 0.5, "unit": "µg/mL"}, {"measurement": "MBC", "setting": "[3]", "value": 1, "unit": "µg/mL"}, {"measurement": "MIC", "setting": "[3]", "value": 0.5, "unit": "µg/mL"}, {"measurement": "MBC", "setting": "[4]", "value": 1, "unit": "µg/mL"}, {"measurement": "MIC", "setting": "[4]", "value": 0.5, "unit": "µg/mL"}, {"measurement": "MBC", "setting": "[5]", "value": 0.5, "unit": "µg/mL"}, {"measurement": "MIC", "setting": "[5]", "value": 0.125, "unit": "µg/mL"}, {"measurement": "Activity", "setting": "[6]", "value": 8, "unit": "µg/mL"}, {"measurement": "Activity", "setting": "[7]", "value": 8, "unit": "µg/mL"}, {"measurement": "Ratio", "setting": "[8]", "value": 16}, {"measurement": "Ratio", "setting": "[9]", "value": 16}, {"measurement": "Time", "setting": "[10]", "value": 48, "unit": "h"}, {"measurement": "Time", "setting": "[11]", "value": 24, "unit": "h"}, {"measurement": "Time", "setting": "[12]", "value": 24, "unit": "h"}]}
